Data: ChEMBL document CHEMBL1153223, “One pot synthesis and SAR of some novel 3-substituted 5,6-diphenyl-1,2,4-triazines as antifungal agents” (2010)
Converted amounts (≈) assume the structure as drawn. The source made the active and inactive calls. The calls are words filed in the database; no cut-off is given here.

What was measured:
Fusarium oxysporum [1] = assay: Antifungal activity against Fusarium oxysporum NCIM 1332 by standard agar plate method; assay type: functional
In short: (§1)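 Read-out was the minimum inhibitory concentration (MIC) on agar plates, with miconazole and fluconazole run as reference antifungal standards.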

Aspergillus flavus [2] = assay: Antifungal activity against Aspergillus flavus NCIM 539 by standard agar plate method; assay type: functional; in short: as §1
Cryptococcus neoformans [3] = assay: Antifungal activity against Cryptococcus neoformans NCIM 576 by standard agar plate method; assay type: functional; in short: as §1
Candida albicans = assay: Antifungal activity against Candida albicans NCIM 347 by standard agar plate method; assay type: functional; in short: as §1
Aspergillus niger [4] = assay: Antifungal activity against Aspergillus niger NCIM 1196 by standard agar plate method; assay type: functional; in short: as §1
Cryptococcus neoformans [5] = assay: Antifungal activity against Cryptococcus neoformans NCIM 576 up to 200 ug/mL by standard agar plate method; assay type: functional, organism-based; in short: as §1
Aspergillus niger [6] = assay: Antifungal activity against Aspergillus niger NCIM 1196 up to 200 ug/mL by standard agar plate method; assay type: functional, organism-based; in short: as §1
Aspergillus flavus [7] = assay: Antifungal activity against Aspergillus flavus NCIM 539 up to 200 ug/mL by standard agar plate method; assay type: functional, organism-based; in short: as §1
Fusarium oxysporum [8] = assay: Antifungal activity against Fusarium oxysporum NCIM 1332 up to 200 ug/mL by standard agar plate method; assay type: functional, organism-based; in short: as §1

SMILES: CCCC(=O)N1CCC(n2cc(-c3nnc(-c4ccccc4)c(-c4ccccc4)n3)nn2)CC1
- MIC (Fusarium oxysporum [1]): 65 mg/L (≈ 143 µM)
- MIC (Aspergillus flavus [2]): 35 mg/L (≈ 77.2 µM)
- MIC (Cryptococcus neoformans [3]): 75 mg/L (≈ 165 µM)
- MIC (Candida albicans): 62.5 mg/L (≈ 138 µM)
- MIC (Aspergillus niger [4]): 40 mg/L (≈ 88.2 µM)

SMILES: O=C(c1ccc(Cl)cc1)N1CCC(n2cc(-c3nnc(-c4ccccc4)c(-c4ccccc4)n3)nn2)CC1
- MIC (Fusarium oxysporum [1]): 25 mg/L (≈ 47.9 µM)
- MIC (Aspergillus flavus [2]): 15 mg/L (≈ 28.7 µM)
- MIC (Cryptococcus neoformans [3]): 30 mg/L (≈ 57.5 µM)
- MIC (Candida albicans): 25 mg/L (≈ 47.9 µM)
- MIC (Aspergillus niger [4]): 12.5 mg/L (≈ 23.9 µM)

SMILES: OC(Cn1cncn1)(Cn1cncn1)c1ccc(F)cc1F [FLUCONAZOLE]
- MIC (Fusarium oxysporum [1]): 5 mg/L (≈ 16.3 µM)
- MIC (Aspergillus flavus [2]): 5 mg/L (≈ 16.3 µM)
- MIC (Cryptococcus neoformans [3]): 5 mg/L (≈ 16.3 µM)
- MIC (Candida albicans): 5 mg/L (≈ 16.3 µM)
- MIC (Aspergillus niger [4]): 10 mg/L (≈ 32.7 µM)

SMILES: Cc1ccc(S(=O)(=O)N2CCC(n3cc(-c4nnc(-c5ccccc5)c(-c5ccccc5)n4)nn3)CC2)cc1
- MIC (Fusarium oxysporum [1]): 100 mg/L (≈ 186 µM)
- MIC (Aspergillus flavus [2]): 35 mg/L (≈ 65.1 µM)
- MIC (Cryptococcus neoformans [3]): 150 mg/L (≈ 279 µM)
- MIC (Candida albicans): 90 mg/L (≈ 167 µM)
- MIC (Aspergillus niger [4]): 47.5 mg/L (≈ 88.3 µM)

SMILES: CS(=O)(=O)N1CCC(n2cc(-c3nnc(-c4ccccc4)c(-c4ccccc4)n3)nn2)CC1
- MIC (Fusarium oxysporum [1]): 60 mg/L (≈ 130 µM)
- MIC (Cryptococcus neoformans [5]): inactive
- MIC (Aspergillus niger [6]): inactive
- MIC (Aspergillus flavus [2]): 30 mg/L (≈ 65 µM)
- MIC (Candida albicans): 50 mg/L (≈ 108 µM)

SMILES: c1ccc(CN2CCC(n3cc(-c4nnc(-c5ccccc5)c(-c5ccccc5)n4)nn3)CC2)cc1
- MIC (Fusarium oxysporum [1]): 60 mg/L (≈ 127 µM)
- MIC (Cryptococcus neoformans [5]): inactive
- MIC (Aspergillus flavus [7]): inactive
- MIC (Candida albicans): 40 mg/L (≈ 84.5 µM)
- MIC (Aspergillus niger [4]): 95 mg/L (≈ 201 µM)

SMILES: Clc1ccc(COC(Cn2ccnc2)c2ccc(Cl)cc2Cl)c(Cl)c1 (stereo not given) [MICONAZOLE]
- MIC (Fusarium oxysporum [1]): 25 mg/L (≈ 60.1 µM)
- MIC (Aspergillus flavus [2]): 12.5 mg/L (≈ 30 µM)
- MIC (Cryptococcus neoformans [3]): 25 mg/L (≈ 60.1 µM)
- MIC (Candida albicans): 25 mg/L (≈ 60.1 µM)
- MIC (Aspergillus niger [4]): 12.5 mg/L (≈ 30 µM)

SMILES: O=C(c1ccccc1)N1CCC(n2cc(-c3nnc(-c4ccccc4)c(-c4ccccc4)n3)nn2)CC1
- MIC (Fusarium oxysporum [1]): 30 mg/L (≈ 61.5 µM)
- MIC (Aspergillus flavus [2]): 17.5 mg/L (≈ 35.9 µM)
- MIC (Cryptococcus neoformans [3]): 55 mg/L (≈ 113 µM)
- MIC (Candida albicans): 30 mg/L (≈ 61.5 µM)
- MIC (Aspergillus niger [4]): 15 mg/L (≈ 30.8 µM)

SMILES: CC(C)(C)OC(=O)N1CCC(n2cc(-c3nnc(-c4ccccc4)c(-c4ccccc4)n3)nn2)CC1
- MIC (Aspergillus niger [6]): inactive
- MIC (Aspergillus flavus [2]): 55 mg/L (≈ 114 µM)
- MIC (Cryptococcus neoformans [3]): 100 mg/L (≈ 207 µM)
- MIC (Fusarium oxysporum [8]): inactive
- MIC (Candida albicans): 70 mg/L (≈ 145 µM)

SMILES: CN1CCC(n2cc(-c3nnc(-c4ccccc4)c(-c4ccccc4)n3)nn2)CC1
- MIC (Fusarium oxysporum [1]): 30 mg/L (≈ 75.5 µM)
- MIC (Aspergillus flavus [2]): 17.5 mg/L (≈ 44 µM)
- MIC (Cryptococcus neoformans [3]): 25 mg/L (≈ 62.9 µM)
- MIC (Candida albicans): 25 mg/L (≈ 62.9 µM)
- MIC (Aspergillus niger [4]): 12.5 mg/L (≈ 31.4 µM)

SMILES: CCN1CCC(n2cc(-c3nnc(-c4ccccc4)c(-c4ccccc4)n3)nn2)CC1
- MIC (Fusarium oxysporum [1]): 25 mg/L (≈ 60.8 µM)
- MIC (Aspergillus flavus [2]): 12.5 mg/L (≈ 30.4 µM)
- MIC (Cryptococcus neoformans [3]): 35 mg/L (≈ 85.1 µM)
- MIC (Candida albicans): 25 mg/L (≈ 60.8 µM)
- MIC (Aspergillus niger [4]): 12.5 mg/L (≈ 30.4 µM)

SMILES: CC(=O)N1CCC(n2cc(-c3nnc(-c4ccccc4)c(-c4ccccc4)n3)nn2)CC1
- MIC (Fusarium oxysporum [1]): 40 mg/L (≈ 94 µM)
- MIC (Cryptococcus neoformans [5]): inactive
- MIC (Aspergillus flavus [2]): 20 mg/L (≈ 47 µM)
- MIC (Candida albicans): 35 mg/L (≈ 82.3 µM)
- MIC (Aspergillus niger [4]): 20 mg/L (≈ 47 µM)

SMILES: CCC(=O)N1CCC(n2cc(-c3nnc(-c4ccccc4)c(-c4ccccc4)n3)nn2)CC1
- MIC (Fusarium oxysporum [1]): 50 mg/L (≈ 114 µM)
- MIC (Cryptococcus neoformans [5]): inactive
- MIC (Aspergillus flavus [2]): 20 mg/L (≈ 45.5 µM)
- MIC (Candida albicans): 50 mg/L (≈ 114 µM)
- MIC (Aspergillus niger [4]): 20 mg/L (≈ 45.5 µM)

SMILES: c1ccc(-c2nnc(-c3cn(C4CCNCC4)nn3)nc2-c2ccccc2)cc1
- MIC (Fusarium oxysporum [1]): 40 mg/L (≈ 104 µM)
- MIC (Aspergillus flavus [2]): 37.5 mg/L (≈ 97.8 µM)
- MIC (Cryptococcus neoformans [3]): 45 mg/L (≈ 117 µM)
- MIC (Candida albicans): 30 mg/L (≈ 78.2 µM)
- MIC (Aspergillus niger [4]): 42.5 mg/L (≈ 111 µM)
